# Tb MetRS inh: blocks T. brucei methionyl-tRNA synthetase activity; AID 624268; purified T. brucei MetRS, ATP depletion, Kinase-Glo luminescence; actives 0.4% (n = 360,000); inhibition, % at 11.9 µM;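 active = inhibition above a per-plate cutoff of the control wells' mean inhibition plus 3 SD, cut at about 5.5% in these data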
#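 Measured by: Kinase-Glo luciferase luminescence reporting remaining unconsumed ATP. Material: purified T. brucei MetRS enzyme. Doses: 11.9 µM compound single dose, 0.9% DMSO. Medium: HEPES buffer containing pyrophosphatase, BSA, spermine, DTT. Times: 15 min preincubation, 2 h reaction, all 25 °C. Reagent: methionine, ATP and bulk E. coli tRNA.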
# MT1-MMP act inh: MT1-MMP (human) activation inhibition. HT1080 RFP-PRO-GFP cells, GFP/RFP ratio fluorescence, overnight; percent of plate control window, DMSO zero. GFP/RFP ratio change, % at 20 µM. actives 0.061% (n = 360,000). AID 651647;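 active = GFP/RFP ratio change of at least 30% with cell ATP level not reduced by more than half and red fluorescence within 50% of control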
#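 Assay system: HT1080 cells carrying an RFP-PRO-GFP reporter | Dosing: Single dose of 20 µM compound, 1% DMSO final | Incubation: Cells overnight before dosing, compound overnight, 37 °C, 5% CO2 | Evaluation: GFP/RFP fluorescence ratio | Control set: DMSO and RFP-L50D-GFP cell wells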
# NPR2 activator: GC-B (human) receptor activation; activation, % at 10 µM; P20594; HEK293-GC-B cells, CNP EC30, cGMP TR-FRET; 0% at EC30 CNP, 100% saturating CNP; actives 0.11% (n = 370,000);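 active = activation at 10 µM reaching about 35% in either raw or pattern-adjusted values, limit read from the data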
# NPR1 activator: GC-A (human) enzyme activation. P16066. HEK293 GC-A cells, cGMP TR-FRET, EC30 ANP; 0% at EC30 ANP, 100% saturating ANP. activation, % at 10 µM. actives 0.14% (n = 370,000). AID 1671463; in the data active = activation above about 40%
# Target sequence (P16066 whole entry, looked up): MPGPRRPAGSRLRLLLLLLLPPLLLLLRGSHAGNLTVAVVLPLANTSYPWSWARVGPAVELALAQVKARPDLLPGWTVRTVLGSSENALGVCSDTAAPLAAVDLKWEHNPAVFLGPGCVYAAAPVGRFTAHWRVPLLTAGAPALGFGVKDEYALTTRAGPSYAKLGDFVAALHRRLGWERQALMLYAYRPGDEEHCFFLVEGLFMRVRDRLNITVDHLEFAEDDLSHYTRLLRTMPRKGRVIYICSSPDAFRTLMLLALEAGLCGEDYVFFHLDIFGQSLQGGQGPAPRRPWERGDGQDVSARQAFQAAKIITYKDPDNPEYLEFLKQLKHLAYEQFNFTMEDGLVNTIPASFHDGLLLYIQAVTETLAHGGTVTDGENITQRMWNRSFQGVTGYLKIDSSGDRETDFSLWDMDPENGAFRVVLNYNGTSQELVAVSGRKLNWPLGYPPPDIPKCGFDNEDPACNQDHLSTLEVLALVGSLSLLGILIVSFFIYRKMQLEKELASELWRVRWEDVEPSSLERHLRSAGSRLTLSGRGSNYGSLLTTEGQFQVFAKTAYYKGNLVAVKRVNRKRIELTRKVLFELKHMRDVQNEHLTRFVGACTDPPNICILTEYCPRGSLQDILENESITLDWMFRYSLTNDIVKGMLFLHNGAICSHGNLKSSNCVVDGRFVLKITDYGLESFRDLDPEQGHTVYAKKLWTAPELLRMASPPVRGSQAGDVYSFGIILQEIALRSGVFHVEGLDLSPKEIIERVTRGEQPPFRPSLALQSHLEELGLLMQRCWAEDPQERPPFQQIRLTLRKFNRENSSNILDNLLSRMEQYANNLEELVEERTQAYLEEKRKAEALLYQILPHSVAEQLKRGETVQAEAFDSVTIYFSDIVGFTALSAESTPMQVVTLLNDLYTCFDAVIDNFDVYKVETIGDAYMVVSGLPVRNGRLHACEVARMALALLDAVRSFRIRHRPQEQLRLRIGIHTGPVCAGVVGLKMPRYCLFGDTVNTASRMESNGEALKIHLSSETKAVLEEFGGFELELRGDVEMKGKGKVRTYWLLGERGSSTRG
# A1 inh: inhibitors of the anti-apoptotic protein A1, read as caspase activation; MEF A1-2A-BIM cells, Caspase-Glo 3/7 luminescence, 3 h; percent of clofoctol response, vehicle zero; caspase activation, % (concentration not given with the values); actives 0.066% (n = 330,000);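 active = over half of replicate activation scores above 10%, or exactly half above 10 with the replicate mean above 10; inconclusive = replicate mean below 10 yet half the replicates above 10; inactive = over half of replicates below 10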
# SKN-1 inh: C. elegans SKN-1 inhibition | AID 624304 | inhibition, % at 21.8 µM | C. elegans VP596 Pgst-4::GFP/RFP ratio, acrylamide-induced, 24 h | actives 0.49% (n = 360,000);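 active = interference check ratio from 0.5 to 1.5 plus GFP to RFP signal ratio inhibition reaching or exceeding a fixed threshold, cut at about 30% in these data, passing the limit was not always enough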
# Tb MetRS conf: confirmation of Trypanosoma brucei MetRS inhibitors | shares compounds with Tb MetRS inh | inhibition, % at 11.9 µM | actives 93% (n = 1,400) | AID 624412 | T. brucei MetRS enzyme, luminescence (ATP depletion); in the data active = inhibition above about 7%
# Jurkat tox: kills Jurkat cells in T. brucei MetRS counterscreen | shares compounds with Tb MetRS inh | Jurkat cells viability, ATP luminescence | inhibition, % at 8.3 µM | actives 12% (n = 1,400); in the data active = inhibition above about 15%
# Tb MetRS inh FP: inhibits T. brucei methionyl tRNA synthetase in orthogonal FP test; shares compounds with Tb MetRS inh; actives 44% (n = 1,400); inhibition, % at 11.9 µM; purified T. brucei MetRS, fluorescence polarization; AID 651607; in the data active = inhibition above about 17%
# Numbers stand for hits; – = inactive; ? = inconclusive; · = no result shown. In the library only some 1.1% were active in any assay of this set; here they are far more common.
SMILES,Tb MetRS inh,MT1-MMP act inh,NPR2 activator,NPR1 activator,A1 inh,SKN-1 inh,Tb MetRS conf,Jurkat tox,Tb MetRS inh FP
Cc1ccc(NC(=O)OC2CCC23CCCCC3)cc1 (stereo not drawn),·,·,–,–,·,·,·,·,·
O=C(Nc1ccc(C(O)(C(F)(F)F)C(F)(F)F)cc1)c1ccc(F)cc1F,·,·,–,–,·,·,·,·,·
O=C1NN(c2ccc(Cl)c(Cl)c2)C(=O)/C1=C/c1cccc(OC(=O)c2cccs2)c1,·,·,·,·,–,·,·,·,·
O=C(Nc1cccc(S(=O)(=O)N2CCOCC2)c1)c1ccc(Cl)c([N+](=O)[O-])c1,7.7,–,–,–,–,–,18.8,21.4,–
O=C1[C@@H]2Cc3c([nH]c4ccccc34)C(c3ccccc3)N2C(=O)CN1CCO (stereo partly drawn),–,–,–,–,–,–,·,·,·
c1ccc2cc(OCc3nc4ccccc4[nH]3)ccc2c1,6.0,–,–,–,–,–,6.8,–,–
O=C1c2ccccc2C(=O)N1CCc1nc(-c2ccncc2)no1,–,–,–,–,–,–,·,·,·
O=C(CSc1nc2cc(Cl)ccc2c(=O)n1Cc1ccco1)Nc1ccc(S(=O)(=O)N2CCOCC2)cc1,–,–,–,–,–,–,·,·,·
Cc1ccc(Cn2ncc3c(NN)ncnc32)cc1,–,–,–,–,–,–,·,·,·
Brc1ccc(-c2nnc3sc(CNCc4ccc5c(c4)OCO5)cn23)cc1,33.1,–,–,–,–,–,48.4,–,25.4
CC(C)(C)CCN1C[C@@H]2C(CNC(=O)c3cc(Cl)cc(Cl)c3)[C@@H]2C1 (stereo partly drawn),·,·,–,–,·,·,·,·,·
COC(=O)c1ccccc1NC(=O)c1sc(Cl)nc1C,–,–,–,–,–,–,·,·,·
C/C(=N/NC(=O)c1cccnc1)c1cccc(O)c1,·,·,–,–,·,·,·,·,·
O=C(Nc1ccccc1)Nc1ccc(Cl)c(S(=O)(=O)N2CCOCC2)c1,14.9,–,–,–,–,–,18.9,–,–
O=C(NCc1nc2ccccc2[nH]1)C1=C[C@@H](C2CC2)C[C@@H](OCc2ccc(CO)cc2)O1,80.5,–,–,–,–,–,99.2,–,86.8
C[C@H](NS(=O)(=O)c1ccc([N+](=O)[O-])cc1)C(=O)NCCNC(=O)[C@@H](C)NS(=O)(=O)c1ccc([N+](=O)[O-])cc1,·,·,–,–,·,·,·,·,·
O=C(CSc1nnc(Nc2ccccc2)s1)NC1CCS(=O)(=O)C1 (stereo not drawn),9.4,–,–,–,–,–,27.2,–,–
O=C(NCc1nc2ccccc2[nH]1)C1=C[C@H](C2CC2)C[C@H](OCc2ccc(CO)cc2)O1,50.5,–,–,–,–,–,83.0,–,55.7
CNC(=S)NNC(=O)c1ccc(=O)n(Cc2ccc(Cl)cc2Cl)c1,7.8,–,–,–,–,–,20.0,–,–
COc1cccc(NC(=O)CSc2nc3ncc(Br)cc3[nH]2)c1,69.6,–,–,–,–,–,84.7,–,60.4
COc1ccccc1C1CC(c2ccc(Cl)cc2Cl)Nc2nc(N)nn21 (stereo not drawn),6.6,–,–,–,–,–,14.9,–,–
O=C1c2ccccc2C(c2nc3ccccc3[nH]2)N1c1ccccn1 (stereo not drawn),6.9,–,–,–,·,–,14.3,–,–
Cc1c(C)n(CC(O)CN2CCCCCC2)c2ccccc12 (stereo not drawn),–,–,–,–,–,–,·,·,·
O=C(CSc1nnc2c(n1)[nH]c1ccccc12)NCc1ccccc1F,6.5,–,–,–,?,–,44.5,–,27.4
CCN(C(=O)CSc1nnc(Nc2ccccc2)s1)C1CCS(=O)(=O)C1 (stereo not drawn),7.4,–,–,–,–,–,16.3,–,–
SMILES,Tb MetRS inh,MT1-MMP act inh,NPR2 activator,NPR1 activator,A1 inh,SKN-1 inh,Tb MetRS conf,Jurkat tox,Tb MetRS inh FP
COC(=O)C[C@H]1CC[C@H]2[C@H](COc3ccc(NC(=O)C4CCOCC4)cc3C(=O)N2C)O1,·,·,–,–,·,·,·,·,·
COc1ccc2c(c1)CCC(C)N2C(=O)C(=O)c1c[nH]c2ccccc12 (stereo not drawn),11.5,–,–,–,–,–,17.5,–,–
N#CCC[C@@H]1CC[C@]2(CCCN(Cc3ccc(Br)cc3)C2)O1,·,·,–,–,·,·,·,·,·
COc1cc(Cl)ccc1OCc1cc(C(=O)N2CCCCCCC2)no1,–,–,–,–,–,–,·,·,·
Cc1ccc(NC(=O)CN(C)C(=O)CCSc2ccc(F)cc2)cc1,42.8,–,–,–,–,–,80.4,–,60.1
CN(C)/C=C(\C=N\OCc1ccc(Cl)cc1Cl)C(=O)Nc1ccc(Cl)c(Cl)c1,65.9,–,–,–,–,–,9.2,–,–
COc1ccc(NC(=O)CSc2nc3ccc(Nc4nc(N5CCOCC5)nc(N5CCOCC5)n4)cc3s2)cc1,–,–,–,–,–,–,·,·,·
O=C(NCCCCc1ccccc1)Nc1cccc(F)c1,10.7,–,–,–,–,–,44.2,–,34.9
COc1cccc(NC(=O)CN(C)CC(=O)Nc2ccc(Br)cc2)c1,11.3,–,–,–,–,–,19.7,–,22.6
O=c1c2ccccc2n(Cc2ccno2)n1[C@@H](Cc1ccccc1)Cn1cc(-c2ccc(-c3ccccc3)cc2)nn1,·,·,–,–,·,·,·,·,·
O=C(NCc1cc(Cl)cc(Cl)c1)c1ccc2nc(COCCO)[nH]c2c1,20.9,–,–,–,·,–,55.3,–,30.4
O=C(CSc1nc2ncc(Br)cc2[nH]1)c1ccc([N+](=O)[O-])cc1,18.2,–,–,–,–,–,51.7,–,24.2
COc1cc(OC)cc(-c2noc([C@@H]3O[C@H](CO)[C@H](O)[C@H](O)[C@H]3O)n2)c1,–,–,–,–,·,–,·,·,·
CN1CCN(c2ccc3c(c2)Oc2ccccc2CN(Cc2cn(Cc4ccc(F)cc4)nn2)S3(=O)=O)CC1,·,·,–,–,·,·,·,·,·
C[C@H]1CCCC(=O)N[C@@H](c2ccccc2)[C@@H](C)CCCC(=O)N[C@H]1c1ccccc1,·,·,–,–,·,·,·,·,·
Brc1ccc(OCc2nc3ccccc3[nH]2)cc1,10.2,–,–,–,–,–,16.1,–,–
CCOC(=O)CC(=O)NC(C)(C)CCCCC(C)(C)NC(=O)CC(=O)OCC,6.9,–,–,–,–,–,–,–,–
CCOC(=O)C(/C=C(\C#N)C(=O)OCC)=C(/N)N1CCN(c2ccccc2)CC1,40.5,–,–,–,–,–,57.6,–,28.3
